The values below come from ChEMBL document CHEMBL1133087, “Radioiodinated N-(2-diethylaminoethyl)benzamide derivatives with high melanoma uptake: structure-affinity relationships, metabolic fate, and intracellular localization” (J Med Chem, 2000).

The subject of data set [1] is B16. Kind of data set: Binding of radioiodinated compound in B16 cells as a function of specific activity for blood at 1 hr after injecting at 1.5(umol/mouse). Format: functional. The essentials: (§1)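 C57Bl/6 mice carried subcutaneous B16 melanoma. Melanoma and blood radioactivity were measured by γ-counting at 1 or 6 h and expressed as % ID/g (mean, n = 3).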
Data set [2] relates to B16. The data set can be described thus: Binding of radioiodinated compound in B16 cells as a function of specific activity for blood at 1 hr after injecting at 1.5*10e-3 (uMol/mouse). The class given is functional. The essentials:
as §1

Data set [3] has as its system B16. The data set can be described thus: Binding of radioiodinated compound in B16 cells as a function of specific activity for blood at 1 hr after injecting at 1.8*10e-6 (uMol/mouse). The class given is functional. The essentials:
as §1

Data set [4] has as its system B16. Kind of data set: Binding of radioiodinated compound in B16 cells as a function of specific activity for blood at 6 hr after injecting at 1.5(umol/mouse). Format: functional. The essentials:
as §1

The subject of data set [5] is B16. Kind of data set: Binding of radioiodinated compound in B16 cells as a function of specific activity for blood at 6 hr after injecting at 1.5*10e-3 (uMol/mouse). Format: functional. The essentials: as §1
Data set [6] has as its system B16. Kind of data set: Binding of radioiodinated compound in B16 cells as a function of specific activity for blood at 6 hr after injecting at 1.8*10e-6 (uMol/mouse). Format: functional. The essentials: as §1
Data set [7] relates to B16. The data set can be described thus: Binding of radioiodinated compound in B16 cells as a function of specific activity for melanoma after 1 hr injecting at 1.8*10e-6 (uMol/mouse). Format: functional. The essentials:
as §1

In data set [8] the test system is B16. Kind of data set: Binding of radioiodinated compound in B16 cells as a function of specific activity for melanoma at 1 hr after injecting at 1.5(umol/mouse). The class given is functional. The essentials:
as §1

For data set [9], the system named is B16. The data set can be described thus: Binding of radioiodinated compound in B16 cells as a function of specific activity for melanoma at 1 hr after injecting at 1.5*10e-3 (uMol/mouse). Format: functional. The essentials: as §1
In data set [10] the test system is B16. Kind of data set: Binding of radioiodinated compound in B16 cells as a function of specific activity for melanoma at 6 hr after injecting at 1.5(umol/mouse). Format: functional. The essentials: as §1
For data set [11], the system named is B16. Kind of data set: Binding of radioiodinated compound in B16 cells as a function of specific activity for melanoma at 6 hr after injecting at 1.5*10e-3 (uMol/mouse). The class given is functional. The essentials:
as §1

Data set [12] relates to B16. Kind of data set: Binding of radioiodinated compound in B16 cells as a function of specific activity for melanoma at 6 hr after injecting at 1.8*10e-6 (uMol/mouse). The class given is functional. The essentials: as §1
Data set [13] deals with Mus musculus. Kind of data set: (§2) Amount of urinary radioactivity collected within 4 hr after iv injection into C57B1/6 mice was analyzed by RP-HPLC. The class given is functional, Urine.
Data set [14] concerns Mus musculus. The data set can be described thus: Biodistribution was studied by injecting intravenously into C57B1/6 mice bearing subcutaneously transplanted B16 melanoma after 1 hr. The class given is ADME, organism-based. As to conditions: in vivo, iv.
The subject of data set [15] is Mus musculus. Described as §2. Format: ADME, organism-based, Urine. The settings on record: in vivo.
Data set [16] can be described thus: The lipophilicity was measured in an octanol/water system at pH 7.4. The class given is physicochemical. The essentials: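 HPLC-purified no-carrier-added radioiodinated benzamide was added to 0.067 M phosphate buffer at pH 7.4 with an equal volume of 1-octanol. The mixture was vortexed to equilibrium, centrifuged and the phases separated. Each phase was γ-counted, with log P = log(cpm octanol/cpm buffer).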

The test system of data set [17] is Mus musculus. The data set can be described thus: Biodistribution was studied by injecting intravenously into C57B1/6 mice bearing subcutaneously transplanted B16 spleen after 1 hr. Format: ADME, organism-based. The settings on record: in vivo, iv.
For data set [18], the system named is Mus musculus. Kind of data set: Biodistribution was studied by injecting intravenously into C57B1/6 mice bearing subcutaneously transplanted B16 blood after 1 hr. The class given is ADME, organism-based. As to conditions: in vivo, iv.
Data set [19] deals with Mus musculus. The data set can be described thus: Biodistribution was studied by injecting intravenously into C57B1/6 mice bearing subcutaneously transplanted B16 heart after 6 hr. The class given is ADME, organism-based. The settings on record: in vivo, iv.
Data set [20] relates to Mus musculus. The data set can be described thus: Biodistribution was studied by injecting intravenously into C57B1/6 mice bearing subcutaneously transplanted B16 muscle after 1 hr. The class given is ADME, organism-based, Muscle tissue. As to conditions: in vivo, iv.
Data set [21] relates to Mus musculus. Kind of data set: Biodistribution was studied by injecting intravenously into C57B1/6 mice bearing subcutaneously transplanted B16 muscle after 6 hr. Format: ADME, organism-based, Muscle tissue. The settings on record: in vivo, iv.
Data set [22] has as its system Mus musculus. The data set can be described thus: Biodistribution was studied by injecting intravenously into C57B1/6 mice bearing subcutaneously transplanted B16 […] after 6 hr. The class given is ADME, organism-based. The settings on record: in vivo, iv.
Data set [23] has as its system Mus musculus. Kind of data set: Biodistribution was studied by injecting intravenously into C57B1/6 mice bearing subcutaneously transplanted B16 kidney after 1 hr. Format: ADME, organism-based. The settings on record: in vivo, iv.
In data set [24] the test system is Mus musculus. Kind of data set: Biodistribution was studied by injecting intravenously into C57B1/6 mice bearing subcutaneously transplanted B16 kidney after 6 hr. The class given is ADME, organism-based. The settings on record: in vivo, iv.
The subject of data set [25] is Mus musculus. The data set can be described thus: Biodistribution was studied by injecting intravenously into C57B1/6 mice bearing subcutaneously transplanted B16 liver after 1 hr. The class given is ADME, organism-based. The settings on record: in vivo, iv.
The test system of data set [26] is Mus musculus. Kind of data set: Biodistribution was studied by injecting intravenously into C57B1/6 mice bearing subcutaneously transplanted B16 liver after 6 hr. As to conditions: in vivo, iv. Format: ADME, organism-based.
Data set [27] has as its system Mus musculus. The data set can be described thus: Biodistribution was studied by injecting intravenously into C57B1/6 mice bearing subcutaneously transplanted B16 lung after 1 hr. The class given is ADME, organism-based. The settings on record: in vivo, iv.
The test system of data set [28] is Mus musculus. Kind of data set: Biodistribution was studied by injecting intravenously into C57B1/6 mice bearing subcutaneously transplanted B16 lung after 6 hr. The class given is ADME, organism-based. As to conditions: in vivo, iv.
Data set [29] has as its system Mus musculus. The data set can be described thus: Biodistribution was studied by injecting intravenously into C57B1/6 mice bearing subcutaneously transplanted B16 melanoma after 6 hr. As to conditions: in vivo, iv. The class given is ADME, organism-based.
The subject of data set [30] is Mus musculus. The data set can be described thus: Biodistribution was studied by injecting intravenously into C57B1/6 mice bearing subcutaneously transplanted B16 blood after 6 hr. Format: ADME, organism-based. As to conditions: in vivo, iv.
Data set [31] relates to Mus musculus. The data set can be described thus: Biodistribution was studied by injecting intravenously into C57B1/6 mice bearing subcutaneously transplanted B16 brain after 1 hr. Format: ADME, organism-based. As to conditions: in vivo, iv.
Data set [32] relates to Mus musculus. Kind of data set: Biodistribution was studied by injecting intravenously into C57B1/6 mice bearing subcutaneously transplanted B16 brain after 6 hr. Format: ADME, organism-based. As to conditions: in vivo, iv.
Data set [33] concerns Mus musculus. Kind of data set: Biodistribution was studied by injecting intravenously into C57B1/6 mice bearing subcutaneously transplanted B16 heart after 1 hr. Format: ADME, organism-based. The settings on record: in vivo, iv.
A short description of data set [34]: Selectivity parameter calculated as the mean of 8 melanoma / non target tissue ratio at 1 hr postinjection. The class given is functional. The essentials:
(§3)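 Tissue radioactivity was γ-counted as % ID/g. Selectivity (M/NTT) is the mean of the 8 melanoma/nontarget tissue ratios: blood, heart, lung, spleen, liver, kidney, muscle and brain. n = 3.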

Data set [35] can be described thus: Selectivity parameter calculated as the mean of 8 melanoma / non target tissue ratio at 6 hr postinjection. The class given is functional. The essentials: as §3

Take `CCN(CC)CCNC(=O)c1ccc(I)cc1`: the ID/g with B16 [1] stood at 1.04%; in the data set with B16 [2], 1.06%; in the data set with B16 [3] it was 0.65%; in the data set on B16 [4] it was 0.1%; with B16 [5], 0.15%; with B16 [6], 0.17%. Further, the ID/g was found to be 5.67% in the data set on B16 [7]; 11.6% in the data set with B16 [8]; 10% in the data set with B16 [9]; 14.6% with B16 [10]; 15.5% in the data set with B16 [11]; 9.32% in the data set with B16 [12]. Besides, the ID in the data set on Mus musculus [13] turned out to be 66%.

Take `CCN(CC)CCNC(=O)c1ccc(OC)c(I)c1`: the ID/g in the data set on Mus musculus [14] was determined as 6.5%; in the data set with Mus musculus [17], 0.39%; in the data set with Mus musculus [18] it was 0.2%; with Mus musculus [19], 0.05%; in the data set on Mus musculus [20] it was 0.19%; with Mus musculus [21] it was 0.03%. The ID/g worked out at 0.05% in the data set with Mus musculus [22]; 0.93% in the data set on Mus musculus [23]; 0.17% with Mus musculus [24]; 2.62% in the data set on Mus musculus [25]; 0.29% with Mus musculus [26]; 0.69% in the data set on Mus musculus [27]. For the same molecule, the ID/g with Mus musculus [28] worked out at 0.09%; in the data set with Mus musculus [29] it was 4.14%; in the data set with Mus musculus [30] it was 0.04%; in the data set with Mus musculus [31], 0.1%; in the data set on Mus musculus [32] it was 0.01%; in the data set with Mus musculus [33], 0.25%. For the same molecule, the ID/g in the data set with B16 [1] is 0.78%; with B16 [2], 1.03%; with B16 [3] it was 0.2%; in the data set with B16 [4] it was 0.29%; with B16 [5] it was 0.24%; with B16 [6], 0.04%. Further, the ID/g in the data set with B16 [7] was 6.5%; with B16 [8] it was 5.41%; in the data set with B16 [9], 4.86%; with B16 [10], 3.72%; with B16 [11], 5.27%; with B16 [12], 4.14%. The ID in the data set with Mus musculus [15] amounted to 82%. Also, the logD in data set [16] turned out to be 1.13. Moreover, the Ratio in [34] is given as 24; in data set [35], 129.
